# Assay outcomes as filed in PubChem.
# The list is not random: actives were taken first. Their share in the collection is about 2.9%.
# E-selectin induc = E-selectin induction in HUVECs, primary screen, imaging, HUVEC, immunofluorescence imaging, single point; P16581; normalized: neutral wells 0, TNF-alpha wells 100; activation, % at 7.58 µM; 260,000 compounds, 0.37% hits; AID 686992, 2013;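 active = mean E-selectin-positive cell signal at least 10% of the positive control, reached in at least 60% of replicates, without over 20% cell loss; inconclusive = no rule given, readout overlaps actives, possibly toxicity-flagged; inactive = the rest, including those meeting only one limit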
# Target sequence (P16581 whole entry, looked up): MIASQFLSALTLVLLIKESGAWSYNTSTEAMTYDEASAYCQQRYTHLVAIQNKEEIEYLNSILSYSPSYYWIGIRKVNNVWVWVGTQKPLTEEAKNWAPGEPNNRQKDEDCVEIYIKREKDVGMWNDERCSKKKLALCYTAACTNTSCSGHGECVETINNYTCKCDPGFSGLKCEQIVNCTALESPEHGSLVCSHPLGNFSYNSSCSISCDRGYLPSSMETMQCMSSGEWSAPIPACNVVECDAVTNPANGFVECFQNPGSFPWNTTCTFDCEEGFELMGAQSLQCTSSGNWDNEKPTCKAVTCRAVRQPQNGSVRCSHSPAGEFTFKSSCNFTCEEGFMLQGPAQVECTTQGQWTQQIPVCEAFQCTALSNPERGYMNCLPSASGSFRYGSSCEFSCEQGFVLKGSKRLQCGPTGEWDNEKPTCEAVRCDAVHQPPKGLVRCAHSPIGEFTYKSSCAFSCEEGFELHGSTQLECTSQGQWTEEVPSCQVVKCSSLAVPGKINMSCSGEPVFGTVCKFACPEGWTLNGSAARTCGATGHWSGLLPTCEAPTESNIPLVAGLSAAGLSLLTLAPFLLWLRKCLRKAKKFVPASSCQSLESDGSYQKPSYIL
#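 Test system – human umbilical vein endothelial cells (HUVEC), E-selectin induction · Input – 3,000 HUVEC seeded per well · Buffer or medium – EGM-2, gelatin · Compound dosing – single-point compound dose · Detection – immunofluorescence imaging · Measure – percent E-selectin-positive cells · Controls – TNF-alpha high, DMSO low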
# DENV2 CPE rescue = inhibitors of DENV2 cytopathic effect, primary screen, cell-based, plate reader, single concentration | DENV2-infected cells, cytopathic effect rescue | CPE inhibition, % at 9.99 µM | 350,000 compounds, 1.7% hits; in the data active = CPE inhibition above about 20%, passing the limit was not always enough; inconclusive = no clear call, values can overlap the other calls; tested in BHK-21 cells;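 note: 0% = median of neutral control wells and 100% = median of positive control wells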
# SIRT5 block = SIRT5 desuccinylase inhibitors, primary screen, biochemical, fluorescence imaging, single point, set 5 | inhibition, % at 15 µM | Purified SirT5, succinyl-peptide AMC, trypsin-coupled fluorescence | NAD-dependent protein deacylase sirtuin-5, mitochondrial (Homo sapiens), Q9NXA8 | 330,000 compounds, 1.1% hits; in the data active = inhibition above about 15%; inconclusive = no clear call, values can overlap the other calls
# * = called active by the depositor; ? = inconclusive; · = no result given; ! = a repeat was not active.
SMILES,E-selectin induc,DENV2 CPE rescue,SIRT5 block
Cc1ccc(NS(=O)(=O)c2ccc(C(=O)NCCCN3CCCC3=O)cc2)cc1,0,103*,-2
COc1ccc(NC(=O)c2ccco2)cc1NC(=O)COc1ccccc1[N+](=O)[O-],0,2,-2
CCC(=O)Nc1nnc(SCC(=O)NCC2CCCO2)s1 (stereo not drawn),3,-7,-3
CC1(C)NC(=O)N(CC(=O)O)C1=O,1,·,·
O=C(CSc1ncn[nH]1)Nc1ccc(OCc2ccccc2)cc1,3,3,·
Cc1noc(C)c1S(=O)(=O)Nc1ccc2c(c1)C(=O)N([C@H](C)CO)C[C@H](C)[C@@H](CN(C)CC1CC1)OCCCC[C@@H](C)O2,0,7,·
CCC(=O)Nc1ccc2c(c1)C(=O)N(C)C[C@H](OC)[C@H](C)CN(CCC(F)(F)F)[C@@H](C)CO2,0,16,4
Cc1ccc(S(=O)(=O)Nc2cccc3c2O[C@H](CN(C)Cc2ccc(C(=O)Nc4ccccc4N)cc2)[C@H](C)CN([C@H](C)CO)C3=O)cc1,3,21*,1
Oc1cc2c(cc1O)C(c1ccccc1)CNCC2 (stereo not drawn),0,52*,1
O=C(NCC1CCCO1)c1ccccc1OCc1ccc(Cl)cc1 (stereo not drawn),2,65*,-2
CCO[C@H]1OC(C(=O)NCc2nc3ccccc3[nH]2)=C[C@@H](C)[C@@H]1CCCO,0,2,1
Cc1ccc(S(=O)(=O)N(C)C[C@@H]2Oc3ccc(NC(=O)Nc4ccc(C(F)(F)F)cc4)cc3CC(=O)N([C@@H](C)CO)C[C@H]2C)cc1,0,28*,12
C[C@H]1CN([C@@H](C)CO)C(=O)c2cccc(NC(=O)C3CCOCC3)c2O[C@H]1CN(C)Cc1ccc(Oc2ccccc2)cc1,?,-4,-1
CC(C)c1nnc(NC(=O)CCC(=O)Nc2ccc3cn[nH]c3c2)s1,1,-7,·
CCNC(=O)C[C@H]1CC[C@H]2[C@H](COc3ccc(NC(=O)c4ccc(F)cc4)cc3C(=O)N2C)O1,0,6,-5
Cc1ccc(S(=O)(=O)Nc2c(C)nn(C)c2C)cc1C,0,2,-3
COc1cccc(C(=O)Nc2ccc3c(c2)C(=O)N(C)C[C@@H](OC)[C@H](C)CN(CCc2ccccc2)[C@@H](C)CO3)c1,0,10,11
O=C(CN1C(=O)C2(OCCO2)c2ccccc21)c1ccc(Br)cc1,·,·,-5
O=C(Nc1ccccc1)N1CCCCN2[C@H](C1)[C@H](c1ccc(-c3ccncc3)cc1)[C@@H]2CO,0,-8,0
COc1ccc(/C=C2\SC(=O)N(CC(=O)Nc3cccnc3)C2=O)cc1OC,·,23*,2
C=CCC[C@@H](Cc1ccc(F)cc1)C(=O)OC[C@@H](NC(=O)[C@@H](CC=C)CC(=O)N[C@H](CO)Cc1ccccc1)C(C)(C)C,0,25*,·
C[C@@H](NC(=O)C[C@H]1CC[C@@H]2[C@H](COC[C@H](O)CN2C(=O)Nc2ccccc2)O1)c1ccccc1,0,21*,2
CCOc1ccc(N2CC(C(=O)NCc3ccccc3)CC2=O)cc1 (stereo not drawn),·,0,-7
COc1cccc(NC(=O)Nc2ccc3c(c2)C(=O)N(C)C[C@H](OC)[C@H](C)CN(C)[C@H](C)CO3)c1,0,-9,-1
COc1cc(O)c(C(CC(=O)N2CCCC(C)C2)c2cc(OC)c(OC)c(OC)c2)c(OC)c1 (stereo not drawn),0,62*,-2
SMILES,E-selectin induc,DENV2 CPE rescue,SIRT5 block
CCOc1cc(N2CCOCC2)c(OCC)cc1NC(=O)C(C)C,1,-4,1
CCOC(=O)N1CCN(C(=O)COC(=O)COc2c(C)cc(C)cc2C)CC1,-6,0,-1
CC(C)C[C@H](NC(=O)OC(C)(C)C)C(=O)NCC1CCC(C(=O)N[C@@H](Cc2ccccc2)C(=O)O)CC1 (stereo partly drawn),·,-2,0
CC(C)CC#Cc1ccc2c(c1)O[C@H](CN(C)C(=O)C1CCC1)[C@H](C)CN([C@@H](C)CO)S2(=O)=O,2,5,7
Fc1ccccc1C1c2[nH]c3ccccc3c2CCN1CCCn1cccn1 (stereo not drawn),·,31*,1
O=C(/C=C/c1ccccn1)c1ccc(Br)cc1O,105*,5,0
COc1ccc(NC(=O)Nc2ccc3c(c2)C(=O)N([C@H](C)CO)C[C@@H](C)[C@H](CN(C)Cc2ccc4c(c2)OCO4)OCCCC[C@@H](C)O3)cc1,1,24*,3
C[C@H](CO)N1C[C@H](C)[C@H](CN(C)Cc2cccnc2)Oc2cc(-c3ccccc3F)ccc2S1(=O)=O,1,-3,8
COc1ccc(NC(=O)c2cc(C3CCCCN3C(=O)c3cc(C(C)(C)C)nn3C)on2)c(C)c1 (stereo not drawn),0,48*,·
COc1cc(C(=S)N2CCCC2)ccc1OCC(N)=O,·,1,-1
Cc1ccc(S(=O)(=O)N[C@H]2CC[C@H](CCNC(=O)C3CCCC3)O[C@@H]2CO)cc1,0,72*,11
C[C@H]1CN([C@@H](C)CO)C(=O)c2cc(NS(=O)(=O)c3ccc(Cl)cc3)ccc2O[C@@H]1CN(C)S(=O)(=O)c1cccs1,0,39*,4
C[C@@H]1CN([C@H](C)CO)C(=O)c2cc(NS(=O)(=O)c3ccc(Cl)cc3)ccc2O[C@@H]1CN(C)Cc1ccc2c(c1)OCO2,0,1,4
CC(NC(=O)CCSCCC(=O)NC(C)c1ccccc1)c1ccccc1 (stereo not drawn),0,·,·
C[C@H]1CN([C@@H](C)CO)C(=O)c2cccc(NC(=O)Nc3ccc(C(F)(F)F)cc3)c2O[C@@H]1CN(C)S(=O)(=O)c1ccc(F)cc1,1,-5,13
COc1ccc(-c2ccc3c(c2)[C@@H]2[C@@H](CCN2C(=O)Cc2cccnc2)[C@H](CO)N3C)cc1,-1,·,2
C[C@H](CO)N1C[C@H](C)[C@@H](CN(C)C(=O)Nc2ccc(F)cc2)Oc2ncc(C#Cc3ccc(F)cc3)cc2C1=O,0,4,0
Cc1ccc(C#N)c(SCc2ccccc2[N+](=O)[O-])n1,-2,3,5
Cc1ccccc1S(=O)(=O)N1[C@@H]2CNC[C@H]1C2c1ccc(/C=C/c2ccccc2)cc1 (stereo partly drawn),0,25*!,4
CC(C)NC(=O)N1C[C@@H]2[C@H](c3ccccc31)[C@@H](CO)N2C(=O)c1ccccc1,0,29*,-2
C/C=C/c1ccc2c(c1)O[C@@H](CN(C)C(=O)NC1CCCCC1)[C@@H](C)CN([C@@H](C)CO)S2(=O)=O,-7,-12,2
C[C@H]1CN([C@@H](C)CO)S(=O)(=O)c2ccc(-c3cncnc3)cc2O[C@H]1CN(C)Cc1ccc(Oc2ccccc2)cc1,0,7,27*
C[C@H](O)[C@@H]1CN2CCc3c([nH]c4ccccc34)[C@@H]2C[C@@H]1N(C)C(=O)OCc1ccccc1,1,19,-2
CC(=O)c1sc(NC(=O)CS(=O)(=O)c2ccc(F)cc2)nc1C,0,-6,-7
C[C@H](CO)N1C[C@H](C)[C@H](CN(C)Cc2ccc(C(=O)O)cc2)Oc2ccc(NS(=O)(=O)c3cn(C)cn3)cc2C1=O,·,41*,·
Cc1ccc(S(=O)(=O)N(C)[C@H]2C[C@H]3c4cc(-c5ccc6c(c5)OCO6)ccc4CCN3C[C@H]2[C@H](C)O)cc1,1,32*,0
O=S(=O)(Cc1ccccc1)NCC[C@H]1CC[C@H](NS(=O)(=O)c2ccccc2)[C@H](CO)O1,0,7,-8
